# Results as given in ChEMBL document CHEMBL1132699, “Synthesis and biological evaluation of 2',3'-didehydro-2',3'- dideoxy-5-fluorocytidine (D4FC) analogues: discovery of carbocyclic nucleoside triphosphates with potent inhibitory activity against HIV-1 reverse transcriptase” (J Med Chem, 1999).
# Key:
# [1] = system: PC-3; experiment: Tested in vitro for anticancer activity against PC-3 cells; assay type: functional, cell-based; details: Homo sapiens
# [2] = system: CCRF-CEM; experiment: Tested in vitro for anticancer activity against CEM cells; assay type: functional, cell-based; details: Homo sapiens
# [3] = system: SK-MES-1; experiment: Tested in vitro for anticancer activity against SK-MES-1 cells; assay type: functional, cell-based; details: Homo sapiens
# [4] = Tested in vitro for cytotoxicity against PBM cells; assay type: functional, cell-based; details: Homo sapiens, PBMC
# [5] = system: Vero; experiment: Tested in vitro for cytotoxicity against Vero cells; assay type: functional, cell-based; details: Chlorocebus sabaeus
# [6] = system: Human immunodeficiency virus 1; experiment: (§1) Tested in vitro for anti HIV-1 activity against PBM cells; assay type: functional, organism-based; details: Human immunodeficiency virus 1, PBMC
# [7] = system: Human immunodeficiency virus 1; experiment: as §1; assay type: functional; details: Human immunodeficiency virus 1, PBMC
# [8] = system: 9L; experiment: Tested in vitro for anticancer activity against 9L cells; assay type: functional, cell-based; details: Rattus norvegicus
# Summary of the method: (§2)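 Growth inhibition in human or rat tumour cell lines. Cells cultured with drug in 96-well plates for 5 days (LNCaP, SK-MES-1), 4 days (CEM, MCF-7, SK-MEL-28, HepG2, 9L) or 3 days (PC-3). Solvent-exposed untreated cells served as negative control. Viable, actively metabolizing cells were read by MTT assay. DMSO stocks (40 mM) were diluted in growth medium. IC50 in μM.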
# [9] = system: LNCaP; experiment: Tested in vitro for anticancer activity against LNCaP cells; assay type: functional, cell-based; details: Homo sapiens
# [10] = system: MCF7; experiment: Tested in vitro for anticancer activity against MCF-7 cells; assay type: functional, cell-based; details: Homo sapiens
# [11] = system: SK-MEL-28; experiment: Tested in vitro for anticancer activity against SK-MEL-28 cells; assay type: functional, cell-based; details: Homo sapiens
# [12] = system: HepG2; experiment: Tested in vitro for anticancer activity against HepG2 cells; assay type: functional, cell-based; details: Homo sapiens
# [13] = system: SK-MEL-28; experiment: The compound was tested in vitro for anticancer activity against SK-MEL-28 cells; assay type: functional, cell-based; details: Homo sapiens; summary of the method: as §2
# [14] = target: Human immunodeficiency virus type 1 reverse transcriptase (Human immunodeficiency virus 1, UniProt Q72547); experiment: (§3) The compound was tested for inhibitory activity against Recombinant HIV-1 reverse transcriptase
# Summary of the method: (§4)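 Extension assay with HIV-1 p66/51 heterodimer RT (1 unit) and r(I)n·(dC)12-18 template-primer (0.05 units/mL). Buffer: Tris-HCl pH 8.0, KCl, MgCl2, DTT, 100 μg/mL BSA, 1 μM [3H]dCTP. Incubated 1 h at 37 °C, stopped with cold 10% TCA/0.05% sodium pyrophosphate for 30 min at 4 °C. Precipitate filter-harvested and counted by beta counting. 3TC-TP served as positive control.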
# [15] = target: Human immunodeficiency virus type 1 reverse transcriptase (Human immunodeficiency virus 1) (UniProt Q72547); experiment: as §3; summary of the method: as §4
# [16] = system: 9L; experiment: The compound was tested in vitro for anticancer activity against 9L cells; assay type: functional, cell-based; details: Rattus norvegicus; summary of the method: as §2
Compound,IC50 [1] [µM],IC50 [2] [µM],IC50 [3] [µM],IC50 [4] [µM],IC50 [5] [µM],EC50 [6] [µM],EC90 [7] [µM],IC50 [8] [µM],IC50 [9] [µM],IC50 [10] [µM],IC50 [11] [µM],IC50 [12] [µM],IC50 [13] [µM],IC50 [14] [µM],IC90 [15] [µM],IC50 [16] [µM]
Nc1nc(=O)n([C@@H]2C=C[C@@H](CO)O2)cc1F,> 100,> 100,> 100,> 100,> 100,20,70,> 100,> 100,> 100,> 100,> 100,,,,
Nc1nc(=O)n([C@H]2C=C[C@@H](CO)O2)cc1Br,> 100,42.5,> 100,91.6,> 100,> 10,> 10,,> 100,> 100,> 100,> 100,,,,
Cc1cn([C@H]2C[C@H](N=[N+]=[N-])[C@@H](CO)O2)c(=O)[nH]c1=O [ZIDOVUDINE],,,> 100,> 100,,0.002,0.02,,,> 10,,,> 10,,,
Nc1nc(=O)n(C2C=CC(COP(=O)(O)OP(=O)(O)OP(=O)(O)O)C2)cc1F (racemic),,,,,,,,,,,,,,0.4,4,
Nc1ccn(C2C=CC(CO)C2)c(=O)n1 (stereo not given),,> 100,,> 100,> 100,9,59.9,,,,,,,,,
Nc1ccc([C@@H]2CS[C@H](OP(=O)(O)OP(=O)(O)OP(=O)(O)O)O2)c(=O)[nH]1,,,,,,,,,,,,,,3.6,,
Nc1nc(=O)n([C@@H]2C=C[C@H](CO)O2)cc1F [ELVUCITABINE],> 100,0.46,99.1,12.9,9.4,0.034,0.16,,55.2,82.8,> 100,118,,,,
O=c1[nH]c(=O)n([C@@H]2C=C[C@@H](CO)O2)cc1F,> 100,11.4,10,47.4,3,7.5,23,,85.8,67.3,9.8,37.1,,,,2.4
Nc1nc(=O)n([C@H]2C=C[C@@H](CO)O2)cc1F [DEXELVUCITABINE],> 10,> 100,> 100,> 100,> 100,0.046,0.77,,> 100,> 100,> 100,> 100,,,,
CC(=O)OC[C@@H]1C=C[C@H](n2cc(F)c(N)nc2=O)O1,> 100,> 100,> 100,> 100,> 100,0.13,0.4,,,,> 100,> 100,,,,
Nc1ccc([C@@H]2CS[C@H](OP(=O)(O)OP(=O)(O)OP(=O)(O)O)O2)c(O)n1,,,,,,,,,,,,,,,29.8,
O=c1[nH]c(=O)n([C@@H]2C=C[C@H](CO)O2)cc1F,83.4,12.9,4.6,2.3,32,0.26,3,1.9,57.2,15.8,7.45,35.4,,,,
CCCCC(=O)OC[C@@H]1C=C[C@H](n2cc(F)c(N)nc2=O)O1,> 100,124,> 100,> 100,> 100,0.056,0.34,,> 100,> 100,> 100,> 100,,,,
Nc1nc(=O)n([C@H]2C=C[C@@H](COP(=O)(O)OP(=O)(O)OP(=O)(O)O)C2)cc1F (racemic),,,,,,,,,,,,,,0.27,2.2,
O=C1NC(O)C(F)=CN1[C@H]1C=C[C@@H](CO)O1 (stereo not given in full),63,9.1,4.2,32.2,7.9,7.9,23,1.2,67.8,54.1,21.7,59.3,,,,
CCCNc1nc(=O)n([C@H]2C=C[C@@H](CO)O2)cc1F,> 100,> 100,> 100,34.7,> 100,> 100,> 100,,> 100,> 100,> 100,> 100,,,,
O=c1[nH]cc(F)c(=O)[nH]1 [FLUOROURACIL],> 100,90.5,13.1,5,6.81,,,1,> 100,41,4.5,37.9,,,,
CC(=O)Nc1nc(=O)n([C@H]2C=C[C@@H](CO)O2)cc1F,> 100,14.7,84.6,> 100,103,1,6,,> 100,62.9,108,> 100,,,,
Nc1ccn(C2C=CC(COP(=O)(O)OP(=O)(O)OP(=O)(O)O)C2)c(=O)n1 (racemic),,,,,,,,,,,,,,0.38,3.4,
CCCC(=O)OC[C@@H]1C=C[C@H](n2cc(F)c(N)nc2=O)O1,> 100,> 100,> 100,> 100,> 100,0.15,0.61,> 100,> 100,> 100,> 100,> 100,,,,
C[C@@H]1C[C@@H]([C@H](O)CC2CC(=O)NC(=O)C2)C(=O)[C@@H](C)C1 [CYCLOHEXIMIDE],3.5,0.12,2.7,2.1,1.2,,,0.2,1.2,1.5,1,2.5,,,,
Nc1nc(=O)n(C2C=CC(CO)C2)cc1F (stereo not given),,> 100,,> 100,> 100,8.2,71,,,,,,,,,
Nc1nc(=O)n([C@H]2C=C[C@@H](CO)O2)cc1I,> 100,107,> 100,98.3,> 100,> 10,> 10,,> 100,> 100,> 100,> 100,,,,
